The values that follow come from ChEMBL document CHEMBL4837219, “Chemical modification of NSC12 leads to a specific FGF-trap with antitumor activity in multiple myeloma” (Eur J Med Chem, 2021).

Each structure is given as a SMILES string. Calls of active or inactive are those of the source. No cut-off for these calls is given here.

Data set [1] deals with Estrogen receptor beta (Homo sapiens) (UniProt Q92731). Put plainly: Displacement of [3H]estradiol from human full length recombinant ERbeta expressed in baculovirus-infected Sf9 cells at 50 uM incubated for 120 mins by radiometric scintillation counting analysis. The gist of the method: (§1)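 Radioligand competition binding to human ERα or ERβ, run as an outsourced panel assay. Readout is % inhibition of specific [3H]estradiol binding at 5.0 and 50 µM compound. Run in duplicate, and the mean of the duplicates is reported.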
Chain of Estrogen receptor beta (Homo sapiens) (Q92731 whole entry): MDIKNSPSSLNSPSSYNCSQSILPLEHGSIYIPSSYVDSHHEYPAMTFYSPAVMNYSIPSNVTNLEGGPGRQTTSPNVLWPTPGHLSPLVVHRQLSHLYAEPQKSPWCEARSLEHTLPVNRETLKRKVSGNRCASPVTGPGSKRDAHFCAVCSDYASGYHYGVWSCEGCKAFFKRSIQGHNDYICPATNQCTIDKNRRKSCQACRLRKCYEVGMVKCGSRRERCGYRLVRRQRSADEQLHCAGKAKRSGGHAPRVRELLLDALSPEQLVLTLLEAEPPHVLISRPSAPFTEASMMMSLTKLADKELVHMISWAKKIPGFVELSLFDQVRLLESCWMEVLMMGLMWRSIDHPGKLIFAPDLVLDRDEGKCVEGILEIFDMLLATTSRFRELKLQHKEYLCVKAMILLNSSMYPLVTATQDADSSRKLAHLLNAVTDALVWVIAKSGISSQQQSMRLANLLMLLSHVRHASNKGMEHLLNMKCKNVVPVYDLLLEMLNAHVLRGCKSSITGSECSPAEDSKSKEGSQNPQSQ

The test system of data set [2] is OPM-2. Description: Trapping activity at FGF in human OPM-2 cells assessed as inhibition of FGFR3 phosphorylation at 6 uM measured after 6 hrs by westernblot analysis. Type of data set: cell-based. The gist of the method: (§2)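 Cells cultured in RPMI1640 with 10% FBS and 2.0 mM glutamine, then treated 6 h with 6 µM compound. Washed in cold PBS and lysed in NP-40 buffer (20 mM Tris-HCl pH 8, 1 mM orthovanadate, protease inhibitors). Bradford used to normalize protein. Blots probed for phospho-FGFR3 (Y724), with β-actin or α-tubulin as loading control; percent inhibition read by densitometry.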

For data set [3], the target named is T1, Estrogen receptor (Homo sapiens) (UniProt P03372).
T1 sequence (whole entry): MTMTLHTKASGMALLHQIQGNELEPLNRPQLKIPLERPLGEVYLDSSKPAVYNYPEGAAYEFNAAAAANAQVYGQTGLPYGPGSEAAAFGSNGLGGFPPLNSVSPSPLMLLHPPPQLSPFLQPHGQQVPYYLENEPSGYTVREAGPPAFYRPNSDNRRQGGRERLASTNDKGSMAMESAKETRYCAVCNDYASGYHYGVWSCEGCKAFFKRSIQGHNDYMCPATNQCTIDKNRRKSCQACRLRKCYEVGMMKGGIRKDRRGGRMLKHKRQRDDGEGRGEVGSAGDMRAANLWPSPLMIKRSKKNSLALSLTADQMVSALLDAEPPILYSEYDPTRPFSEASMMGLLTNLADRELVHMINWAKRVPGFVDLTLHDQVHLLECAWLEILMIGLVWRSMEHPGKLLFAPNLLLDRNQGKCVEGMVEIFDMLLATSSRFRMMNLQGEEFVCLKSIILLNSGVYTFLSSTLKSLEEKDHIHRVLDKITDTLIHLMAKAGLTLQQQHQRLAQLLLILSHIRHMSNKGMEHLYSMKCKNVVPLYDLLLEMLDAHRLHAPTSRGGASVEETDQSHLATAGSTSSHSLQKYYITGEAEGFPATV
Description: Displacement of [3H]estradiol from human full length recombinant ERalpha expressed in baculovirus-infected Sf9 cells at 5 uM incubated for 120 mins by radiometric scintillation counting analysis. The essentials:
as §1
(In a radioligand displacement assay an active substance lowers the binding of a labelled ligand.)

The target of data set [4] is Estrogen receptor beta (Homo sapiens) (UniProt Q92731). Put plainly: Displacement of [3H]estradiol from human full length recombinant ERbeta expressed in baculovirus-infected Sf9 cells at 5 uM incubated for 120 mins by radiometric scintillation counting analysis. The essentials:
as §1

Data set [5] concerns U-266. Put plainly: Trapping activity at FGF in human U-266 cells assessed as inhibition of FGFR3 phosphorylation at 6 uM measured after 6 hrs by westernblot analysis. Type of data set: cell-based. The essentials: as §2
Data set [6] has as its system KMS-11. Put plainly: Antitumor activity against human KMS-11 cells xenografted in NOD-SCID mouse assessed as tumor growth inhibition at 7.5 mg/kg, ip administered every other day measured at day 17 post-tumor implantation by caliper analysis. The format is functional, organism-based. The essentials:
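Female NOD/SCID mice, six to eight weeks old, injected s.c. with 5 × 10^6 KMS-11 cells in PBS. Once tumors were palpable (10 days), mice were randomized and given 7.5 mg/kg i.p. every other day, with DMSO as vehicle control; n = 5 per group. Tumor volume from caliper measurements, V = (D × d²)/2. Tumors excised and weighed at day 17.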

Data set [7] deals with RPMI-8226. Put plainly: Antiproliferative activity against human RPMI-8226 cells assessed as reduction in cell viability incubated for 48 hrs by propidium iodide staining-based flow cytometric analysis. Type of data set: functional. Conditions: RPMI-8226, 48 h. The essentials:
(§3)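 Myeloma cells kept at low passage in RPMI1640 with 10% heat-inactivated FBS and 2.0 mM glutamine, Mycoplasma-tested, authenticated. Exposed to increasing concentrations of test compound for 48 h. Viable cells counted as propidium iodide-negative by flow cytometry with absolute counts. IC50 = concentration halving proliferation; mean of at least 2 experiments in triplicate.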
On the technique in general: In flow cytometry, cells or beads pass a laser one at a time.

Data set [8] in a line: Drug metabolism in NOD-SCID mouse plasma assessed as (1R)-4,4,4-trifluoro-1-((3S,10R,13S,17S)-3-hydroxy-10,13-dimethyl-2,3,4,7,8,9,10,11,12,13,14,15,16,17-tetradecahydro-1H-cyclopenta[a]phenanthren-17-yl)-3-(trifluoromethyl)butane-1,3-diol formation at 7.5 mg/kg, ip measured after 90 mins by HPLC-MS/MS analysis. The conditions noted are these: in vivo, 1.5 h. Type of data set: ADME, organism-based.

Data set [9] can be described thus: Total plasma concentration in NOD-SCID mouse at 7.5 mg/kg, ip measured after 90 mins by HPLC/MS/MS analysis. Type of data set: ADME, organism-based. The gist of the method: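 A single 7.5 mg/kg i.p. dose given to eight-week-old NOD/SCID mice (n = 4). Blood collected at 90 min. Plasma treated with acetonitrile containing internal standard (1:2) to precipitate protein, centrifuged, and the supernatant analyzed by C18 gradient HPLC-MS/MS in ESI-negative MRM mode. Calibration in spiked blank plasma, linear over 1–1000 nM, LOQ 1 nM. Values are mean ± SEM.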

The subject of data set [10] is RPMI-8226. Description: Trapping activity at FGF in human RPMI-8226 cells assessed as inhibition of FGFR3 phosphorylation at 6 uM measured after 6 hrs by westernblot analysis. The format is cell-based. The gist of the method: as §2
Data set [11] has as its target T1, Estrogen receptor (Homo sapiens). Put plainly: Displacement of [3H]estradiol from human full length recombinant ERalpha expressed in baculovirus-infected Sf9 cells at 50 uM incubated for 120 mins by radiometric scintillation counting analysis. The essentials:
as §1

Data set [12] relates to KMS-11. Description: Trapping activity at FGF in human KMS-11 cells assessed as inhibition of FGFR3 phosphorylation at 6 uM measured after 6 hrs by western blot analysis. Type of data set: cell-based. The gist of the method:
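KMS-11 cells treated for 6 h with compound at 6.0 µM, then lysed in NP-40 buffer containing orthovanadate and protease inhibitors. Phospho-FGFR3 detected by western blot with anti-phospho-Y724 antibody, using β-actin or α-tubulin as loading control. Result expressed as % inhibition of FGFR3 phosphorylation by densitometry.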
On the technique in general: In western blotting, separated proteins are transferred to a membrane and probed.

Data set [13] relates to KMS-11. Put plainly: Antiproliferative activity against human KMS-11 cells assessed as reduction in cell viability incubated for 48 hrs by propidium iodide staining-based flow cytometric analysis. Type of data set: functional. Conditions: KMS-11, 48 h. The essentials:
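KMS-11 cells (maintained in RPMI1640 with 10% heat-inactivated FBS and 2.0 mM glutamine) exposed to increasing concentrations of compound for 48 h. Viable PI-negative cells counted by flow cytometry using the analyzer's absolute counting function. IC50 is the concentration giving 50% inhibition of proliferation, taken as the mean of at least 2 experiments run in triplicate.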

Data set [14] concerns the target Fibroblast growth factor 2 (Homo sapiens, UniProt P09038). Description: Binding affinity to FGF2 (unknown origin) by sensor chip immobilization based surface plasmon resonance analysis.
The subject of data set [15] is OPM-2. Put plainly: Antiproliferative activity against human OPM-2 cells assessed as reduction in cell viability incubated for 48 hrs by propidium iodide staining-based flow cytometric analysis. Type of data set: functional. Conditions: OPM-2, 48 h. The gist of the method:
as §3

In data set [16] the test system is U-266. Put plainly: Antiproliferative activity against human U-266 cells assessed as reduction in cell viability incubated for 48 hrs by propidium iodide staining-based flow cytometric analysis. The conditions noted are these: U-266, 48 h. Type of data set: functional. The gist of the method:
as §3

Chain of Fibroblast growth factor 2 (P09038 143-288 limits assumed): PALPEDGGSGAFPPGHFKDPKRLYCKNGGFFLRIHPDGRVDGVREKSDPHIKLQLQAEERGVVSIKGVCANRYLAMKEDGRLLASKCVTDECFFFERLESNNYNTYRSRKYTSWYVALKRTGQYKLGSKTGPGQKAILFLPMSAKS

Usually inhibition stands for the drop in the measured response relative to a control, in per cent. Usually IC50 stands for the concentration at which inhibition is half-maximal. As a reminder, the Kd is the equilibrium constant for the complex coming apart. Take `C[C@]12CC[C@H]3[C@@H](CC=C4C[C@@H](OC(=O)CN)CC[C@@]43C)[C@@H]1CC[C@@H]2[C@H](O)CC(O)(C(F)(F)F)C(F)(F)F`: the inhibition was 71.3% in data set [1]; 7.4% in data set [3]; 21.4% in data set [4]; 50% in data set [11]; 100% with KMS-11 [12]. In addition, the outcome in the data set with OPM-2 [2], in the data set on U-266 [5] and in the data set with RPMI-8226 [10] was Active. In addition, in the data set on KMS-11 [6], the outcome was inactive. For the same compound, the IC50 was determined as 7.3 µM in the data set on RPMI-8226 [7], 2.3 µM in the data set on KMS-11 [13], 7.3 µM in the data set with OPM-2 [15] and 6.9 µM in the data set with U-266 [16]. In data set [8], the Drug metabolism entry is given as “Metabolite_Detected”. In data set [9], this compound came in with a concentration at 1.5 h of 7.5 nM. In addition, in data set [14], the Kd is 30 µM.
For `C[C@]12CCC(=O)C[C@@H]1CC[C@@H]1[C@@H]2CC[C@]2(C)[C@@H]([C@H](O)CC(O)(C(F)(F)F)C(F)(F)F)CC[C@@H]12`, the inhibition in [1] was found to be 17.6%; in [3], 0%; in data set [4], 4.3%; in data set [11], 0%; in the data set with KMS-11 [12] it was 99%. Further, the outcome in the data set on OPM-2 [2], with U-266 [5], in the data set with KMS-11 [6] and in the data set with RPMI-8226 [10] was Active. Further, the IC50 in the data set with RPMI-8226 [7] is 6.6 µM; with KMS-11 [13] it was 2.4 µM; in the data set with OPM-2 [15] it was 6.6 µM; in the data set on U-266 [16] it was 5.4 µM. In addition, the concentration at 1.5 h in data set [9] was 525 nM. The compound further gave a Kd in data set [14] of 30.5 µM.
